Laboratory results: publication PMC9924099 (Journal of medicinal chemistry, 2021)
Read-outs that look alike come from different tables or passages of the source.

Columns and labels:
[1] = test system: ATM in MDA-MB-468 cells; test: Western blot of pATM S1981; type: cell-based, human; conditions: MDA-MB-468, 6 μM, 24 h
How it was run: (§1)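 Cells were treated 24 h with 6 μM test compound or DMSO and lysed in NP-40 buffer; 250 μg lysate was run on 4–12% SDS-PAGE and transferred to PVDF. Probing used anti-pATM Ser1981 (1:500) with HRP anti-mouse IgG (1:1000) and ECL detection, then reprobing with anti-GAPDH (1:5000). Experiments were done in triplicate.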

[2] = test system: p53^R273H MDA-MB-468 cells; test: Annexin V staining; type: cell-based, human; conditions: MDA-MB-468, 6 μM or 12 μM; for increase in Annexin V stained cells compared to DMSO: 24 h
[3] = test system: WT p53 MCF-7 cells; test: WST-1 cell proliferation assay; type: cell-based, human; conditions: MCF-7, 24 h or 72 h; compared to mutant p53 cells
How it was run: (§2)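 WST-1 assay. Test compound in DMSO was added to cells at 40,000 cells/ml, giving 1% DMSO final, and plated at 4,000 cells/well in duplicate; medium-only wells served as background. Incubation was 24 h or 72 h at 37 °C, then WST-1 for 2 h and OD450 read. Proliferation is expressed as % of DMSO control; triplicate experiments. MCF-7 grown in RPMI 1640, MDA-MB-436 in DMEM.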

[4] = test system: colon cells (CCD841); test: Proliferation of normal cells; type: cell-based, human
[5] = test system: p53^R273H MDA-MB-468 cells; test: WST-1 cell proliferation assay; type: cell-based, human; conditions: Homo sapiens, read-out: IC50, inhibition of cell proliferation
[6] = test system: caspase 3 and PARP1 in WT p53 MCF-7 cells; test: Western blot of caspase 3 and PARP1; type: cell-based, human; conditions: MCF-7 (caspase 3-deficient), 24 h
How it was run: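 MCF-7 cells were treated with test compound or DMSO for 24 h and lysed on ice for 30 min (20 mM Tris-Cl pH 8.0, 137 mM NaCl, 10% glycerol, 1% NP-40, 2 mM EDTA, protease inhibitors). Lysates were cleared at 18,500 × g. 100 μg lysate was run on 4–12% SDS-PAGE, transferred to PVDF and probed with anti-PARP and anti-caspase 3 (1:1000), HRP secondary and ECL. GAPDH served as loading control.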

[7] = test system: WT p53 MCF-7 cells; test: qRT-PCR gene expression; type: cell-based, human; conditions: for expression of MDM2 / expression of canonical p53 targets p21 and NOXA: MCF-7, 6 μM; for expression of canonical p53 targets p21 and NOXA: 4 h; for p53 mRNA level: MCF-7, 4 h
How it was run: (§3)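 Cells were exposed to 6 μM test compound or DMSO for 4 h. RNA was extracted and reverse-transcribed, and transcripts were quantified by TaqMan qRT-PCR normalised to GAPDH. Values are means with SD from triplicates of repeated experiments.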

[8] = test system: p53^R280K MDA-MB-231 cells; test: Annexin V staining; type: cell-based, human; conditions: MDA-MB-231, 6 μM or 12 μM, 24 h
[9] = target: WT p53 in MCF-7 cells (Homo sapiens, UniProt P04637); test: Western blot of p53 expression; type: cell-based; conditions: MCF-7, 6 μM or 12 μM, 24 h
How it was run: (§4)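 Cells were treated 24 h with 6 μM or 12 μM test compound or DMSO and lysed in NP-40/Tris-Cl pH 8.0 buffer with protease inhibitors. Load on 4–12% SDS-PAGE was 20 μg for MDA-MB-231 and MDA-MB-468 or 50 μg for MCF-7. After PVDF transfer, blots were probed with p53 DO-1 antibody, reprobed for GAPDH as loading control and developed by ECL.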

[10] = test system: ATM in MDA-MB-231 cells; test: Western blot of pATM S1981; type: cell-based, human; conditions: MDA-MB-231, 6 μM, 24 h
How it was run: as §1

[11] = test system: caspase 3 and PARP1 in p53^R280K MDA-MB-231 cells; test: Western blot of caspase 3 and PARP1; type: cell-based, human; conditions: MDA-MB-231, 24 h
How it was run: (§5)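 Cells grown in RPMI 1640 with 10% FBS, 1% penicillin/streptomycin and 1% L-glutamine, then given test compound or DMSO control for 24 h. Lysed 30 min on ice in Tris-Cl pH 8.0/NaCl/glycerol/NP-40/EDTA buffer with protease inhibitors, then cleared. 100 μg lysate run on 4-12% SDS-PAGE, transferred to PVDF, probed with anti-PARP and anti-caspase 3 (1:1000 each). ECL detection.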

[12] = test system: p53^R280K MDA-MB-231 cells; test: Flow-cytometric cell cycle analysis; type: cell-based, human; conditions: MDA-MB-231, 6 μM, 24 h; DMSO 42.9%
[13] = target: p53^R273H in MDA-MB-468 cells (Homo sapiens, UniProt P04637, R273H); test: Western blot of p53 expression; type: cell-based; conditions: MDA-MB-468, 6 μM or 12 μM, 24 h
How it was run: as §4

[14] = test system: mammary epithelial cells (MCF10A); test: Proliferation of normal cells; type: cell-based, human
[15] = test system: caspase 3 and PARP1 in p53^R273H MDA-MB-468 cells; test: Western blot of caspase 3 and PARP1; type: cell-based, human; conditions: MDA-MB-468, 24 h
How it was run: as §5

[16] = test system: p53^R273H MDA-MB-468 cells; test: qRT-PCR gene expression; type: cell-based, human; conditions: for expression of MDM2 / expression of canonical p53 targets p21 and NOXA: MDA-MB-468, 6 μM; for expression of canonical p53 targets p21 and NOXA: 4 h; for p53 mRNA levels: MDA-MB-468, 4 h
How it was run: as §3

[17] = Log P determination; type: physicochemical; conditions: octanol/sodium phosphate buffer (pH 7.4)
[18] = target: p53^R280K in MDA-MB-231 cells (Homo sapiens, UniProt P04637, R280K); test: Western blot of p53 expression; type: cell-based; conditions: MDA-MB-231, 6 μM or 12 μM, 24 h
How it was run: as §4

[19] = test system: p53 knockdown MDA-MB-468 cells; test: WST-1 proliferation after p53 siRNA knockdown; type: cell-based, human; conditions: p53 siRNA MDA-MB-468 vs NS siRNA cells
How it was run: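 MDA-MB-468 cells at 50–60% confluence received p53 SMARTpool siRNA or non-specific siRNA (0.430 nmol with Lipofectamine 2000 in Opti-MEM, 5 h), with a second transfection 24 h later. At 72 h after the first transfection, cells were treated with test compound or DMSO. Proliferation was then measured by WST-1 as % of DMSO.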

[20] = test system: ATM in WT p53 MCF-7 cells; test: Western blot of pATM S1981; type: cell-based, human; conditions: MCF-7, 6 μM, 24 h
How it was run: as §1

[21] = test system: p53^R280K MDA-MB-231 cells; test: qRT-PCR gene expression; type: cell-based, human; conditions: for expression of canonical p53 targets p21 and NOXA: MDA-MB-231, 6 μM, 4 h; for p53 mRNA levels: MDA-MB-231, 4 h
How it was run: as §3

[22] = test system: p53 null MDA-MB-436 cells; test: WST-1 cell proliferation assay; type: cell-based, human; conditions: MDA-MB-436, 24 h and 72 h; compared to MDA-MB-231 or MDA-MB-468
How it was run: as §2

[23] = test system: p53^R280K MDA-MB-231 cells; test: WST-1 cell proliferation assay; type: cell-based, human; conditions: for IC50: Homo sapiens, read-out: IC50, inhibition of cell proliferation
[24] = test system: WT p53 MCF-7 cells; test: Annexin V staining; type: cell-based, human; conditions: MCF-7, 24 h
How it was run: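 After 24 h exposure to test compound or DMSO, MCF-7 cells (RPMI 1640, 10% FBS, 1% penicillin/streptomycin, 1% L-glutamine) were scraped, PBS-washed and taken up in Annexin V binding buffer. They were stained with fluorochrome-conjugated Annexin V for 15 min at RT in the dark, then PI staining solution was added. Flow cytometry read-out; % Annexin V-positive cells expressed relative to DMSO.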

SMILES | increase in Annexin V stained cells compared to DMSO [2] | IC50 ([5]; MDA-MB-468, 24 h) [µM] | IC50 ([5]; MDA-MB-468, 72 h) [µM] | levels of uncleaved PARP1 and cleaved-PARP1 [6] | expression of MDM2 [7] | expression of canonical p53 targets p21 and NOXA [7] | p53 mRNA level [7] | increase in Annexin V stained cells compared to DMSO [8] | WT p53 expression (western blot) [9] | levels of uncleaved caspase 3, uncleaved PARP1 and cleaved-PARP1 [11] | mutant p53 expression (western blot) [13] | levels of uncleaved caspase 3, uncleaved PARP1 and cleaved-PARP1 [15] | expression of MDM2 [16] | expression of canonical p53 targets p21 and NOXA [16] | p53 mRNA levels [16] | mutant p53 expression (western blot) [18] | expression of canonical p53 targets p21 and NOXA [21] | p53 mRNA levels [21] | IC50 ([23]; MDA-MB-231, 24 h) [µM] | IC50 ([23]; MDA-MB-231, 72 h) [µM] | other results
S=C=NCCCC12CC3CC(CC(C3)C1)C2 [Ad-ITC 6, 1-Isothiocyanato-3-(adamantan-1-yl)propane] | 2.0-5.1 fold | 12 to 24 | 12 to 24 | did not detect any significant decrease in the levels of uncleaved PARP1 or accumulation of cleaved-PARP1 fragments | enhanced the expression of MDM2 | upregulated expression of p21 and NOXA | increase in the p53 mRNA level | 2.0-5.1 fold | did not decrease WT p53 expression | significant decrease in the levels of uncleaved caspase 3 and PARP1 | differential decrease in the expression of mutant p53 | significant decrease in the levels of uncleaved caspase 3 and PARP1 | enhanced the expression of MDM2 | enhanced the expression of the canonical p53 targets p21 and NOXA | remained unchanged | differential decrease in the expression of mutant p53 | enhanced the expression of the canonical p53 targets p21 and NOXA | remained unchanged | 12 to 24 | 12 to 24 | phosphorylation of ATM at S1981 [1]: phosphorylation of ATM at S1981; inhibition of cell proliferation / sensitivity (in words) [3]: remarkably less sensitive; IC50 compared with mutant p53 tumor cells (in words) [4]: significantly higher; phosphorylation of ATM at S1981 [10]: phosphorylation of ATM at S1981; cells in G1 phase [12]: 48.2%; IC50 compared with mutant p53 tumor cells (in words) [14]: significantly higher; logP at 18 h [17]: 5.17; sensitivity of cell proliferation (in words) [19]: markedly reduced sensitivity; pATM-S1981 [20]: absent; sensitivity of cell proliferation (in words) [22]: significantly reduced sensitivity; inhibition of cell proliferation (in words) ([23]; MDA-MB-231, 24 h or 72 h): dose-dependent activity; increase in Annexin V stained cells compared to DMSO [24]: did not display any significant increase
[Se]=C=NCCC12CC3CC(CC(C3)C1)C2 [Ad-ISeC 14, 1-Isoselenocyanato-2-(adamantan-1-yl)ethane] | enhanced the apoptotic potential | 6 to 12 | 6 to 12 | did not detect any significant change | statistically significant elevation of MDM2 | significant increase in the expression levels | increase in the p53 mRNA level | enhanced the apoptotic potential | marginally elevated | decrease in the levels of uncleaved caspase 3 and PARP-1 and an increase in the levels of cleaved-PARP1 fragment | significant reduction in mutant p53 expression | decrease in the levels of uncleaved caspase 3 and PARP-1 and an increase in the levels of cleaved-PARP1 fragment | statistically significant elevation of MDM2 | significantly enhanced the levels of p21 and NOXA | remained unchanged | significant reduction in mutant p53 expression | significantly enhanced the levels of p21 and NOXA | remained unchanged | 6 to 12 | 6 to 12 | level of apoptosis compared to Ad-ITC 5 [2]: > 2 fold; IC50 compared with mutant p53 tumor cells (in words) ([4]; CCD841 normal cells vs MDA-MB-231 and MDA-MB-468): significantly higher; IC50 compared with mutant p53 tumor cells (in words) ([14]; MCF10A normal cells vs MDA-MB-231 and MDA-MB-468): significantly higher; increase in Annexin V stained cells compared to DMSO [24]: not in MCF-7 cells
